STAT1 act – activators of IFN-gamma induced STAT1 signaling; AID 932; activation (% of control), % at 5.5 µM; NIH 3T3 STAT1-luciferase reporter, luminescence; 100% = IFN-gamma alone, no compound; 2.6% of 200,000 active;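 active = activation above the screen-wide mean activation plus 3 SD, cut at about 130% in these data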
APP 5'UTR act – APP 5'UTR luciferase reporter activation. 1% of 190,000 active. SH-SY5Y APP 5'UTR luciferase reporter, luminescence; zero percent = DMSO vehicle wells. activation, % at 2 µM;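 active = activation above a set limit, based on mean plus 3 SD of controls, cut at about 140% in these data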
STAT3 blocker – STAT3 signaling inhibition | U3A cells, IL-6 STAT3-luciferase reporter, luminescence; host cell line lacks STAT1 | inhibition, % at 5.5 µM | 0.89% of 190,000 active | AID 862;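 active = inhibition above the mean inhibition across all screened compounds plus 3 SD, cut at about 44% in these data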
STAT3 act – activators of IL-6 induced STAT3 signaling; U3A cells, IL-6 STAT3-luciferase reporter, luminescence; 100% = signal with IL-6 EC80 alone; activation (% of control), % at 5.6 µM; 0.91% of 190,000 active;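 active = activation above the screen-wide mean of compound activation plus 3 SD, cut at about 130% in these data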
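Material: STAT3-luciferase reporter U3A cells. Controls: IL-6-treated wells, 100% activation. Read-out: % activation versus median of IL-6-stimulated wells. Probe or stimulus: IL-6 stimulus at 33 ng/mL final. Timing: compound 1 h, then IL-6 6 h at 37 °C. Signal: reporter luminescence signal.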
NF-kB expr up – compounds increasing NF-kB expression in human neuronal cells | NF-kB reporter expression; stronger effect = higher value | fold change at 12.5 µM | 1.6% of 190,000 active; in the data active = fold change above about 3.3
STAT1 blocker – STAT1 signaling inhibition | NIH 3T3 STAT1-luciferase reporter, IFN-gamma, luminescence | inhibition, % at 5.5 µM | 0.35% of 200,000 active;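 active = inhibition above a set limit, the mean inhibition across all tested compounds plus 3 SD, cut at about 34% in these data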
A number is an active result; – = inactive; · = no result shown. Only some compounds are listed: those with a hit (about 5.1% of all), similar ones and a draw of the others.

SMILES	STAT1 act	APP 5'UTR act	STAT3 blocker	STAT3 act	NF-kB expr up	STAT1 blocker
O=C(CS(=O)(=O)c1ccccc1)Nc1nc2ccccc2s1	–	–	–	133	·	–
CC(C)(C)NC(=O)c1nn(Cc2ccccc2)c(=O)c2ccccc12	–	–	–	–	–	–
COc1cccc(CN2CCCC(CNC(=O)c3ccc(F)cc3)C2)c1OC (configuration not stated)	–	–	–	–	–	–
COC(=O)c1ccc(NC(=O)Cc2ccc(C)cc2)cc1	–	–	–	–	–	–
O=C(CNC(=O)c1cccs1)OCC(=O)c1ccc(Cl)cc1	–	–	–	–	–	–
COc1ccccc1/C=C(/CC(=O)NCc1ccccc1)c1nc2ccccc2s1	–	–	–	–	–	–
O=C(c1cccs1)N1CCc2ccccc21	139	–	–	–	–	–
COC(=O)c1ccc(COC(=O)c2ccccn2)cc1	133	–	–	–	–	–
N#C/C(=C/c1ccc(N2CCCCC2)o1)c1cccc(F)c1	144.9	–	–	136.0	–	–
O=C(Cc1cccs1)N/N=C/C(Cl)=C/c1ccccc1	147	–	–	–	–	–
COc1ccc(Nc2nc(-c3c(C)nc4ncccn34)cs2)cc1	–	–	–	–	–	–
Cc1nnc(N/N=C/c2cccc(OCc3ccc(Cl)c(Cl)c3)c2)n1N	140.5	–	–	–	–	–
COc1ccc(NC(=O)C(=O)N2N=C3CCCCC3C2(O)C(F)(F)F)cc1 (configuration not stated)	–	–	–	–	–	–
COc1cc(NC(=O)C/C(C)=N/NC(=O)c2cccs2)c(OC)cc1Cl	138.8	171.4	–	–	–	–
COCCn1c(SCC(=O)c2c[nH]c3ccccc23)nnc1-c1ccncc1	–	–	–	136	–	–
O=C(Nc1ccc(Cl)cc1)c1ccc2nsnc2c1	150	–	–	–	3.3	–
CCOCCCNC(=O)C(c1ccc(OC)cc1)N(Cc1ccc2c(c1)OCO2)C(=O)c1ccccc1O (configuration not stated)	–	–	–	–	–	–
O=C(CCc1nnc(Cc2c[nH]c3ccccc23)o1)NCC1CC12CCCCC2 (configuration not stated)	–	–	–	–	–	–
c1ccc(C2=Nc3ccccc3NC(c3ccccc3)C2)cc1 (configuration not stated)	–	–	–	–	–	–
Cc1ccc(NC(=O)CCC(=O)N/N=C/C=C/c2ccccc2)cc1	–	–	–	–	–	–
CCOC(=O)c1cnc(SCC(=O)c2ccc(Cl)cc2)nc1N	–	–	–	–	–	–
O=C(NC1CCCCCCC1)c1ccc2c(c1)OCO2	–	153	–	–	6.9	–
CC(C)c1nnc(NC(=O)c2cccc(NC(=O)C(F)(F)F)c2)s1	138.3	–	–	–	–	–
C/C(=N/OC(=O)C1CC12CCC2)c1ccc(Br)cc1 (configuration not stated)	–	–	–	–	–	–
CCC(=O)N1CCN(c2nc3ccccc3s2)CC1	129	–	–	–	–	–
SMILES	STAT1 act	APP 5'UTR act	STAT3 blocker	STAT3 act	NF-kB expr up	STAT1 blocker
COc1ccc(C(C(=O)NCC2CCCO2)N(C(=O)CNC(=O)c2cccs2)c2ccccc2C)cc1OC (configuration not stated)	–	–	–	–	–	–
O=C(COC(=O)/C=C/c1cccs1)Nc1ccc2ccccc2c1	–	–	–	–	–	–
COc1cc(-c2nc(-c3cccc(C)c3)no2)cc(OC)c1OC	–	–	–	–	–	–
CS(=O)(=O)N1CCc2cc(NC(=O)c3ccc(Cl)cc3Cl)ccc21	129	–	–	–	–	–
CCOc1ccc(C(=O)/C=C/Nc2ccc(S(=O)(=O)Nc3onc(C)c3C)cc2)cc1	–	–	–	–	–	–
COc1ccc(-n2c(C)cc(C3=NNC(=NC4CC4)SC3)c2C)cc1	–	–	–	–	–	62.5
COc1ccc(CCNCC(=O)Nc2ccccc2C(F)(F)F)cc1	–	–	–	–	–	–
Cc1ccccc1/C=C\c1nc2ccccc2c(=O)[nH]1	–	164	–	–	4.4	–
O=C(COC(=O)CCc1ccc(S(=O)(=O)N2CCOCC2)cc1)NCc1ccccc1	–	–	–	–	–	–
COc1cc(C(=O)NCCCNc2nc3cc(C)c(C)cc3cc2C#N)cc(OC)c1OC	–	–	–	–	–	–

Source: PubChem (several laboratories)
